How the values were obtained:
Format in all cases: functional, cell-based
HeLa = test: Cytotoxicity against human HeLa cells after 48 hrs by MTT assay
In short: (§1)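 The human cancer lines and mouse 4T1 breast cells were treated with compound for 48 h and assessed by MTT assay. IC50 is the concentration giving 50% inhibition. 5-Fluorouracil served as the MTT standard.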

MDA-MB-231 = test: Cytotoxicity against human MDA-MB-231 cells after 48 hrs by MTT assay; settings: MDA-MB-231, 48 h; in short: as §1
A549 = test: Cytotoxicity against human A549 cells after 48 hrs by MTT assay; settings: A549, 48 h; in short: as §1
DU-145 = test: Cytotoxicity against human DU145 cells after 48 hrs by MTT assay; settings: DU-145, 48 h; in short: as §1
HGC-27 = test: Cytotoxicity against human HGC27 cells after 48 hrs by MTT assay; settings: HGC-27, 48 h; in short: as §1
PC-3 = test: Cytotoxicity against human PC3 cells after 48 hrs by MTT assay; settings: PC-3, 48 h; in short: as §1
4T1 = test: Cytotoxicity against mouse 4T1 cells after 48 hrs by MTT assay; settings: 4T1, 48 h; in short: as §1
MDA-MB-453 = test: Cytotoxicity against human MDA-MB-453 cells after 48 hrs by MTT assay; settings: MDA-MB-453, 48 h; in short: as §1
BT-549 = test: Cytotoxicity against human BT549 cells after 48 hrs by MTT assay; settings: BT-549, 48 h; in short: as §1

Row | SMILES | IC50 (HeLa) [µM] | IC50 (MDA-MB-231) [µM] | IC50 (A549) [µM] | IC50 (DU-145) [µM] | IC50 (HGC-27) [µM] | IC50 (PC-3) [µM] | IC50 (4T1) [µM] | IC50 (MDA-MB-453) [µM] | IC50 (BT-549) [µM]
1 | O=c1[nH]cc(F)c(=O)[nH]1 [FLUOROURACIL] | 1.86 | 4.33 | 1.6 | 2.18 | 14.7 | 1.2 | – | – | –
2 | COc1cc2cc(Cn3cc(CO)nn3)c3cc(OC)c(OC)cc3c2cc1OC | 18.3 | 6.8 | > 20 | > 20 | > 20 | > 20 | > 20 | 13.5 | 8.2
3 | COc1ccc2c3c(c4cc(OC)c(OC)cc4c2c1)C[C@H]1CCCN1C3 [(-)-ANTOFINE] | – | 0.012 | – | – | – | – | – | – | –
4 | COc1cc2cc(Cn3cc(COc4ccc5c(c4)OCO5)nn3)c3cc(OC)c(OC)cc3c2cc1OC | > 20 | 12.6 | 14.5 | 16.7 | 9.5 | 13.2 | 6.5 | 18.9 | 18.1
5 | COc1cc2cc(Cn3cc(COc4c(C)cc(C)cc4C)nn3)c3cc(OC)c(OC)cc3c2cc1OC | 17.6 | > 20 | > 20 | > 20 | > 20 | > 20 | 6.2 | 12.6 | 12.4
6 | COc1cc2cc(Cn3cc(COc4ccc(Br)cc4)nn3)c3cc(OC)c(OC)cc3c2cc1OC | 3.8 | > 20 | > 20 | > 20 | 3.9 | > 20 | > 20 | > 20 | > 20
7 | COc1cc2cc(Cn3cc(COc4c(Br)cccc4Br)nn3)c3cc(OC)c(OC)cc3c2cc1OC | 5.15 | > 20 | > 20 | > 20 | 3.6 | 14.1 | 7.4 | > 20 | > 20
8 | C=CCc1ccc(OCc2cn(Cc3cc4cc(OC)c(OC)cc4c4cc(OC)c(OC)cc34)nn2)c(OC)c1 | 7.12 | > 20 | > 20 | > 20 | 7.6 | > 20 | 7.3 | > 20 | > 20

Reference: ChEMBL document CHEMBL4028832, “Design and synthesis of 1,2,3-triazolo-phenanthrene hybrids as cytotoxic agents” (Bioorg Med Chem Lett, 2017)
